In brackets after ≈: the same amount, converted by molar mass.
Columns and labels:
Bacillus subtilis [1] = test: Bactericidal activity against Bacillus subtilis NCIM-2063 after 72 hrs by two fold serial macrodilution technique; type: functional; settings: NCIM-2063, 72 h
How it was run: (§1)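 Serial subcultivation followed 72 h of exposure to compounds dissolved in saline containing 5% DMSO. MBC/MFC was the lowest concentration with no visible growth, taken as 99.5% killing of the original inoculum. Runs were in triplicate, with the mean reading used.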

Aspergillus flavus [2] = test: Fungicidal activity against Aspergillus flavus NCIM-539 after 48 to 72 hrs by two fold serial macrodilution technique; type: functional; how it was run: as §1
Candida albicans [3] = test: Antimicrobial activity against Candida albicans NCIM-3471 after 20 hrs by two fold serial macrodilution technique; type: functional; settings: NCIM-3471, 20 h
Escherichia coli [4] = test: Bactericidal activity against Escherichia coli NCIM-2256 after 72 hrs by two fold serial macrodilution technique; type: functional; settings: NCIM-2256, 72 h; how it was run: as §1
HeLa = test: Cytotoxicity against human HeLa cells by SRB method; type: cell-based
How it was run: (§2)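 SRB colorimetric growth assay. IC50, in µM, was the concentration inhibiting cell growth by 50% relative to untreated control cells. Runs were in triplicate in three independent experiments, with means reported. The positive control was doxorubicin.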

MCF7 = test: Cytotoxicity against human MCF7 cells by SRB method; type: cell-based; how it was run: as §2
Salmonella typhimurium [5] = test: Bactericidal activity against […] after 72 hrs by two fold serial macrodilution technique; type: functional, Salmonella enterica subsp. enterica serovar Typhimurium; settings: Salmonella enterica; how it was run: as §1
Cryptococcus neoformans [6] = test: Antimicrobial activity against Cryptococcus neoformans NCIM-3378 after 20 hrs by two fold serial macrodilution technique; type: functional; settings: NCIM-3378, 20 h
Candida albicans [7] = test: Fungicidal activity against Candida albicans NCIM-3471 after 48 to 72 hrs by two fold serial macrodilution technique; type: functional; how it was run: as §1
Cryptococcus neoformans [8] = test: Fungicidal activity against Cryptococcus neoformans NCIM-3378 after 48 to 72 hrs by two fold serial macrodilution technique; type: functional; how it was run: as §1
Escherichia coli [9] = test: Antimicrobial activity against Escherichia coli NCIM-2256 after 20 hrs by two fold serial macrodilution technique; type: functional; settings: NCIM-2256, 20 h
How it was run: (§3)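 Serial macrodilution in 96-well microtiter plates. Compounds were dissolved in saline (0.8% NaCl) containing 5% DMSO, and strains were incubated with a range of concentrations for 20 h at 37 °C on a rotary shaker (160 rpm). MIC was the lowest concentration without growth. Runs were in triplicate, with the mean taken. The negative control was 5% DMSO.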

Salmonella typhimurium [10] = test: Antimicrobial activity against […] after 20 hrs by two fold serial macrodilution technique; type: functional, Salmonella enterica subsp. enterica serovar Typhimurium; settings: Salmonella enterica; how it was run: as §3
Staphylococcus aureus [11] = test: Bactericidal activity against Staphylococcus aureus NCIM-2901 after 72 hrs by two fold serial macrodilution technique; type: functional; settings: NCIM-2901, 72 h; how it was run: as §1
Aspergillus niger [12] = test: Fungicidal activity against Aspergillus niger NCIM-1196 after 48 to 72 hrs by two fold serial macrodilution technique; type: functional; how it was run: as §1
Aspergillus flavus [13] = test: Antimicrobial activity against Aspergillus flavus NCIM-539 after 20 hrs by two fold serial macrodilution technique; type: functional; settings: NCIM-539, 20 h
Bacillus subtilis [14] = test: Antimicrobial activity against Bacillus subtilis NCIM-2063 after 20 hrs by two fold serial macrodilution technique; type: functional; settings: NCIM-2063, 20 h; how it was run: as §3
Staphylococcus aureus [15] = test: Antimicrobial activity against Staphylococcus aureus NCIM-2901 after 20 hrs by two fold serial macrodilution technique; type: functional; settings: NCIM-2901, 20 h; how it was run: as §3
Aspergillus niger [16] = test: Antimicrobial activity against Aspergillus niger NCIM-1196 after 20 hrs by two fold serial macrodilution technique; type: functional; settings: NCIM-1196, 20 h

Row | SMILES | MBC (Bacillus subtilis [1]) [mg/L] | MFC (Aspergillus flavus [2]) [mg/L] | MIC (Candida albicans [3]) [mg/L] | MBC (Escherichia coli [4]) [mg/L] | IC50 (HeLa) [µM] | IC50 (MCF7) [µM] | MBC (Salmonella typhimurium [5]) [mg/L] | MIC (Cryptococcus neoformans [6]) [mg/L] | MFC (Candida albicans [7]) [mg/L] | MFC (Cryptococcus neoformans [8]) [mg/L] | MIC (Escherichia coli [9]) [mg/L] | MIC (Salmonella typhimurium [10]) [mg/L] | MBC (Staphylococcus aureus [11]) [mg/L] | MFC (Aspergillus niger [12]) [mg/L] | MIC (Aspergillus flavus [13]) [mg/L] | MIC (Bacillus subtilis [14]) [mg/L] | MIC (Staphylococcus aureus [15]) [mg/L] | MIC (Aspergillus niger [16]) [mg/L]
1 | O=C1CSC(c2ccccc2)N1c1ccc(Cl)cc1O (stereo not drawn) | 85 (≈ 278 µM) | 115 (≈ 376 µM) | 60 (≈ 196 µM) | 125 (≈ 409 µM) | 63.7 | 56.8 | 120 (≈ 392 µM) | 70 (≈ 229 µM) | 115 (≈ 376 µM) | 125 (≈ 409 µM) | 65 (≈ 213 µM) | 55 (≈ 180 µM) | 40 (≈ 131 µM) | 120 (≈ 392 µM) | 80 (≈ 262 µM) | 60 (≈ 196 µM) | 25 (≈ 81.8 µM) | 90 (≈ 294 µM)
2 | COc1ccc(C2SCC(=O)N2c2ccc(Cl)cc2O)c(OC)c1 (stereo not drawn) | 45 (≈ 123 µM) | 15 (≈ 41 µM) | 3 (≈ 8.2 µM) | 50 (≈ 137 µM) | 68.2 | 68.5 | 45 (≈ 123 µM) | 70 (≈ 191 µM) | 17.5 (≈ 47.8 µM) | 120 (≈ 328 µM) | 30 (≈ 82 µM) | 35 (≈ 95.7 µM) | 25 (≈ 68.3 µM) | 120 (≈ 328 µM) | 10 (≈ 27.3 µM) | 30 (≈ 82 µM) | 15 (≈ 41 µM) | 65 (≈ 178 µM)
3 | N#Cc1ccc(C2SCC(=O)N2c2ccc(Cl)cc2O)cc1 (stereo not drawn) | 140 (≈ 423 µM) | 115 (≈ 348 µM) | 90 (≈ 272 µM) | 120 (≈ 363 µM) | 83.2 | 81.2 | 115 (≈ 348 µM) | 85 (≈ 257 µM) | 140 (≈ 423 µM) |  | 90 (≈ 272 µM) | 55 (≈ 166 µM) | 145 (≈ 438 µM) | 145 (≈ 438 µM) | 60 (≈ 181 µM) | 100 (≈ 302 µM) | 35 (≈ 106 µM) | 100 (≈ 302 µM)
4 | O=C1CSC(c2ccc(Cl)cc2Cl)N1c1ccc(Cl)cc1O (stereo not drawn) | 160 (≈ 427 µM) | 140 (≈ 374 µM) | 90 (≈ 240 µM) | 150 (≈ 400 µM) | 49.5 | 48.4 | 155 (≈ 414 µM) | 100 (≈ 267 µM) | 160 (≈ 427 µM) | 150 (≈ 400 µM) | 70 (≈ 187 µM) | 75 (≈ 200 µM) | 160 (≈ 427 µM) | 145 (≈ 387 µM) | 85 (≈ 227 µM) | 80 (≈ 214 µM) | 90 (≈ 240 µM) | 70 (≈ 187 µM)
5 | O=C1CSC(c2ccc(Cl)cc2)N1c1ccc(Cl)cc1O (stereo not drawn) | 45 (≈ 132 µM) | 155 (≈ 456 µM) | 70 (≈ 206 µM) | 165 (≈ 485 µM) | 64.4 | 56.2 | 155 (≈ 456 µM) | 95 (≈ 279 µM) | 160 (≈ 470 µM) | 160 (≈ 470 µM) | 50 (≈ 147 µM) | 65 (≈ 191 µM) | 45 (≈ 132 µM) | 165 (≈ 485 µM) | 90 (≈ 265 µM) | 25 (≈ 73.5 µM) | 20 (≈ 58.8 µM) | 65 (≈ 191 µM)
6 | O=C1CSC(c2ccc(F)cc2)N1c1ccc(Cl)cc1O (stereo not drawn) | 150 (≈ 463 µM) | 140 (≈ 432 µM) | 65 (≈ 201 µM) | 145 (≈ 448 µM) | 72.4 | 68.7 | 140 (≈ 432 µM) | 90 (≈ 278 µM) | 150 (≈ 463 µM) | 145 (≈ 448 µM) | 70 (≈ 216 µM) | 60 (≈ 185 µM) | 45 (≈ 139 µM) | 140 (≈ 432 µM) | 90 (≈ 278 µM) | 55 (≈ 170 µM) | 25 (≈ 77.2 µM) | 50 (≈ 154 µM)
7 | O=C1CSC(c2cccs2)N1c1ccc(Cl)cc1O (stereo not drawn) | 55 (≈ 176 µM) | 45 (≈ 144 µM) | 100 (≈ 321 µM) | 160 (≈ 513 µM) | 66.6 | 64.9 | 155 (≈ 497 µM) | 95 (≈ 305 µM) | 160 (≈ 513 µM) | 160 (≈ 513 µM) | 85 (≈ 273 µM) | 70 (≈ 224 µM) | 150 (≈ 481 µM) | 155 (≈ 497 µM) | 25 (≈ 80.2 µM) | 35 (≈ 112 µM) | 60 (≈ 192 µM) | 70 (≈ 224 µM)
8 | CC1(C)S[C@@H]2[C@H](NC(=O)[C@H](N)c3ccccc3)C(=O)N2[C@H]1C(=O)O [AMPICILLIN] | 17.5 (≈ 50.1 µM) |  |  | 17.5 (≈ 50.1 µM) |  |  | 17.5 (≈ 50.1 µM) |  |  |  | 12.5 (≈ 35.8 µM) | 12.5 (≈ 35.8 µM) | 17.5 (≈ 50.1 µM) |  |  | 12.5 (≈ 35.8 µM) | 12.5 (≈ 35.8 µM) | 
9 | Clc1ccc(COC(Cn2ccnc2)c2ccc(Cl)cc2Cl)c(Cl)c1 (stereo not drawn) [MICONAZOLE] |  | 12.5 (≈ 30 µM) | 3.25 (≈ 7.81 µM) |  |  |  |  | 3.25 (≈ 7.81 µM) | 12.5 (≈ 30 µM) | 12.5 (≈ 30 µM) |  |  |  | 12.5 (≈ 30 µM) | 3.25 (≈ 7.81 µM) |  |  | 3.25 (≈ 7.81 µM)
10 | O=C(O)c1cn(C2CC2)c2cc(N3CCNCC3)c(F)cc2c1=O [CIPROFLOXACIN] | 13 (≈ 39.2 µM) |  |  | 8 (≈ 24.1 µM) |  |  | 8 (≈ 24.1 µM) |  |  |  | 7.5 (≈ 22.6 µM) | 7.5 (≈ 22.6 µM) | 13 (≈ 39.2 µM) |  |  | 6.25 (≈ 18.9 µM) |  | 

Reference: ChEMBL document CHEMBL3352499, “One pot three components microwave assisted and conventional synthesis of new 3-(4-chloro-2-hydroxyphenyl)-2-(substituted) thiazolidin-4-one as antimicrobial agents” (Bioorg Med Chem Lett, 2014)
